This sample holds only a part of the variants without activity.
B1: tRNA (parent)
chain: GUUCCGUUGGCGUAAUGGUAACGCGUCUCCCUCCUAAGGAGAAGACUGCGGGUUCGAGUCCCGUACGGAACG

Variants of: B1
Assay: yeast fitness relative to wild type (ratio to wild type); higher = fitter; tRNA-Arg(CCU), competitive growth, 37 C, YPD
Method in brief: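 The tRNA-Arg(CCU) gene variants were made by chemical synthesis with a 3% per-site mutation rate at 69 sites and inserted at the native genomic locus of Saccharomyces cerevisiae. After pooling, the strains were competed in YPD at 37°C for 24 hours in six parallel replicates. Gene amplicons from the start population and each end population were read by 100-nucleotide paired-end sequencing, and Darwinian fitness relative to wild type was taken from genotype frequency changes. Genotypes needed ≥ 100 starting reads, and estimates < 0.5 were set to 0.5.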

Variant	yeast fitness
G10A G17C C22U C30G C33G C61A A69U	≤ 0.5
G10A C11A A15C C24A	≤ 0.5
G10A G17A U59G C62U	≤ 0.5
G10A A42U	0.805
G10A U13A C24A C55G C62U	≤ 0.5
G10A C33U A40G C55G A65C	≤ 0.5
G10A C30U	0.748
G10A C30G	0.511
G10A C30A	0.64
G10A G23C C29U A36C C49G A70U	0.542
G10A C11U C24A C55G	0.595
G10A C22U G56C A70U	≤ 0.5
G10A U13G A43U U53C	≤ 0.5
G10A G25A G41C U54G C61U	0.551
G10A C27G G38A A42G	0.661
G10A A21G C24A C66U	≤ 0.5
G10A A21U A43U A45U G50C	≤ 0.5
G10A A15G G38C	≤ 0.5
G10A C30G C46U	≤ 0.5
G10A U19A G44C U54G C55U	≤ 0.5
G10A A21G C29A U53C C61G G67A A69C	≤ 0.5

Variant	yeast fitness
G10A C33U A45U G48C U64A A70U	≤ 0.5
G10A G25C C49G	0.603
G10A A21C C22A G25C G38A U59A C60U	≤ 0.5
G10A G25A U47C	≤ 0.5
G10A C11G C31U A37C	≤ 0.5
G10A G39C C62U G63A A70U	≤ 0.5
G10A A21C C66U	0.531
G10A U16A G68A	0.567
G10A A36G G38C	≤ 0.5
G10A C29U C30G C34A	≤ 0.5
G10A C60A	0.691
G10A A21C	0.693
G10A A21G	0.878
G10A A21U	0.609
G10A G17C C30G C33G G48A C61A A69U	≤ 0.5
G10A U16A G52A A65U	≤ 0.5
G10A G12C C31U U53C A70C	≤ 0.5
G10A C60G A70U	≤ 0.5
G10A A20C G38A G41A C49U A57U	≤ 0.5
G10A G44C A65C G67A	≤ 0.5
G10A U16A G38A U64C	≤ 0.5

Variant	yeast fitness
G10A A36G A65U	≤ 0.5
G10A G25A G41C A57G	≤ 0.5
G10A G51A	0.691
G10A C33U A65U	≤ 0.5
G10A A36C C66U	≤ 0.5
G10A C22G G58C	≤ 0.5
G10A U16A C31A A42G A43G G68C	≤ 0.5
G10A U19A A40C	≤ 0.5
G10A C11G G44A C49G A65U	≤ 0.5
G10A C24A G56C	≤ 0.5
G10A C49U A69U	≤ 0.5
G10A A43U A69C	0.887
G10A A43G	0.65
G10A A43C	0.811
G10A C22G C27U G56A C66G	0.504
G10A C31A G38C G44A A65G	≤ 0.5
G10A A15U A21C G25C G56A	≤ 0.5
G10A A15C C34A C49U C61G	0.603
G10A G23C C29U A36C C49G	0.53
G10A C11U U35A C61U	≤ 0.5
G10A G56A	0.754

Variant	yeast fitness
G10A C29A C34G A43C	0.68
G10A C30U C34U A42G A57C	≤ 0.5
G10A A15C	0.613
G10A A15U	0.681
G10A C11A A15C C24A C34A C46G G51A	≤ 0.5
G10A U16G	0.611
G10A A69C A70C	≤ 0.5
G10A C29A U35A G56A G67C	≤ 0.5
G10A A37C A42G	≤ 0.5
G10A A20G C29U C49U G56A G63A	≤ 0.5
G10A G68A	0.753
G10A G68U	0.75
G10A G44A U54C C61U A69C	0.638
G10A G51A C55G G67U G68C	≤ 0.5
G10A C24A C33U A57U U59G	≤ 0.5
G10A A57C C66G	≤ 0.5
G10A G44C G63C	≤ 0.5
G10A A36U	0.596
G10A G38C C46A C62G C66U	≤ 0.5
G10A U13A C24U A70C	≤ 0.5
G10A A20C G38A G41A A65C	≤ 0.5

From the RNAGym collection of RNA variant scans (doi:10.1126/science.aae0568)
